What was measured:
[1] = Drug level in RPMI-1640 medium treated with ADP at 37 degC measured over 24 hrs by HPLC analysis; type: physicochemical
Method in brief: (§1)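 Incubation in human blood serum and in RPMI-1640 at 37 °C for 0.5–24 h. The HPLC peak integration of each nucleotide is followed over time, and half-life comes from the decay. The products AMP and adenosine are seen as HPLC peaks.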

Serum [2] = assay: Drug level in human serum treated with ADP at 37 degC measured over 24 hrs by HPLC analysis; type: ADME, cell-free; method in brief: as §1
[3] = Metal chelating activity assessed as inhibition of Fe2+-ferrozine complex formation at 200 uM after 10 mins relative to control; type: physicochemical
Method in brief: (§2)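 Competitive ferrozine assay. FeSO4 (final 10 µM) and ferrozine (final 20 µM) are mixed with nucleotide in DDW at final 25–200 µM and agitated 10 min at room temperature. Absorbance of the Fe(II)-ferrozine complex is read at 562 nm with and without compound, and inhibition of complex formation is calculated. Three experiments, mean ± S.D.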

Serum [4] = assay: Drug metabolism in human serum assessed as formation of adenosine at 37 degC measured over 24 hrs by HPLC analysis; type: ADME, cell-free; method in brief: as §1
[5] = Antioxidant activity assessed as ABTS radical scavenging activity after 7 mins; type: physicochemical
Method in brief: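 ABTS radical cation made from 7 mM ABTS with 2.45 mM persulfate (final), kept in the dark at room temperature 12–16 h. It was then diluted in water pH 7.4 to A734 0.80 and mixed with compound or Trolox standard (final 0–60 µM). A734 was read at 7 min. Percent inhibition plotted against concentration; at least three runs, in triplicate.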

[6] = Metal chelating activity assessed as inhibition of Fe2+-ferrozine complex formation after 10 mins; type: physicochemical; method in brief: as §2
[7] = Antioxidant activity assessed as inhibition of Fe2+-induced DMPO-OH adduct formation from H2O2 preincubated for 30 secs followed by DMPO/H2O2 addition measured after 150 secs by ESR analysis; type: physicochemical
Method in brief: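 Fenton/ESR spin trapping: 1 mM ammonium iron(II) sulfate was added to 5–500 µM compound, then Tris buffer pH 7.4 (final pH 7.2–7.4). After 30 s, 100 mM DMPO and 100 mM H2O2 were added (stock concentrations). The ESR spectrum was recorded 150 s after H2O2, at room temperature. DMPO-OH adduct expressed as % of control containing FeSO4, H2O2 and DMPO only.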

[8] = Half life of the compound in RPMI-1640 medium at 37 degC by HPLC analysis; type: ADME
Method in brief: (§3)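 Nucleotides were incubated in human blood serum or RPMI-1640 at 37 °C for 0.5–24 h. Hydrolysis was followed by the change in HPLC peak integration of each analogue over time, and half-life was derived from this.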

[9] = Half life in human serum at 37 degC by HPLC analysis; type: ADME, cell-free; method in brief: as §3
[10] = Neuroprotective activity against Fe2+-induced oxidative damage in rat primary cortical neurons assessed as cell viability after 24 hrs by MTT assay; type: functional, cell-based; conditions: Cerebral cortex neuron
Method in brief: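 Rat (1-day-old) cortical neurons were grown serum-free in DMEM/F12 with B-27 on poly-ornithine, treated with Ara-C and cultured 5 d. Cells were pretreated with nucleotide (0.01–25 µM), then exposed to FeSO4 3 µM final for 24 h. MTT 1 mg/mL was added for 2 h at 37 °C, formazan dissolved in DMSO, A550 read. Viability given as % of vehicle control; three independent experiments in triplicate.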

Drug metabolism [1] | Drug metabolism (Serum [2]) | inhibition (INH) [3] | Drug metabolism (Serum [4]) | IC50 [5] | IC50 [6] | IC50 [7] | half-life [8] | half-life [9] | Compound | EC50 [10]
metabolite_detected | metabolite_detected |  |  |  |  |  |  |  | Nc1ncnc2c1ncn2[C@@H]1O[C@H](CO)[C@@H](O)[C@H]1O [ADENOSINE] | 
 |  | 40% | metabolite_detected | 30 µM | > 200 µM | 170 µM | 1.5 h | 1.5 h | Nc1ncnc2c1ncn2[C@@H]1O[C@H](COP(=O)(O)OP(=O)(O)O)[C@@H](O)[C@H]1O [ADENOSINE DIPHOSPHATE] | 19 µM

From ChEMBL document CHEMBL3632592, “Identification of Highly Promising Antioxidants/Neuroprotectants Based on Nucleoside 5'-Phosphorothioate Scaffold. Synthesis, Activity, and Mechanisms of Action” (J Med Chem, 2015)
